Screening data (PubChem BioAssay)
Hits are enriched below; roughly 0.7% of the tested compounds scored in any of these assays.
RAD52 inh = RAD52 DNA annealing inhibitors, primary screen, biochemical, FRET, single point, set 2; DNA repair protein RAD52 homolog (Homo sapiens), P43351; recombinant RAD52 DNA annealing, FRET fluorescence; inhibition, % at 18.7 µM; 360,000 tested, 0.46% active;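 active means every replicate showing at least 50% inhibition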
Target sequence (P43351 whole entry, looked up): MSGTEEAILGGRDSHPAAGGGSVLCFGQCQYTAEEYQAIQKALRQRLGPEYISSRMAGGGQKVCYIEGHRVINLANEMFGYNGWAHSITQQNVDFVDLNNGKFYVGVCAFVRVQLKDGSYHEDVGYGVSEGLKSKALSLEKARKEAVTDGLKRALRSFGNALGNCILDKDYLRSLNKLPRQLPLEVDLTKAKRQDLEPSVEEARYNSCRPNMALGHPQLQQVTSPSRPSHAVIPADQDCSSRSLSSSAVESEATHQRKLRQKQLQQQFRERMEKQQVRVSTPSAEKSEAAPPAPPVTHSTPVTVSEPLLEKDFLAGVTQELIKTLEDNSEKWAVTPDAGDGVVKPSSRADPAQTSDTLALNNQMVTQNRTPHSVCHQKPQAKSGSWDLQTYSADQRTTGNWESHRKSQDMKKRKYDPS
FN deposit inh = inhibitors of fibronectin matrix deposition, primary screen, AH1F cells, Alexa488-fibronectin fluorescence, plate reader | AH1F fibroblasts, overnight | inhibition, % at 12.6 µM | 350,000 tested, 0.086% active | AID 743247, 2014;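 active means mean inhibition across replicates of 30% or more, regardless of how many single replicates reach that level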;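 further: positive control wells lacked labelled fibronectin entirely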
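Assay system: AH1F fibroblast monolayer, labelled fibronectin deposition. Amount: 10000 cells per well. Also added: labelled fibronectin 24 nM. Compound: single-point pinned compound. Incubation: cell attachment 1 h, compound and FN exposure overnight. Detection: fluorescence after three HBSS washes, excitation 485 nm, emission 525 nm. Read-out: inhibition of fibronectin deposition signal.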
RAD54 branch = inhibitors of human RAD54 branch migration, primary screen, biochemical, fluorescence, single point; 360,000 tested, 0.14% active; inhibition, % at 10.4 µM; DNA repair and recombination protein RAD54-like (Homo sapiens), Q92698; RAD54 Holliday junction branch migration, FAM/BHQ fluorescence;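 active means mean normalized replicate activity at least 40 and at least half of replicates scoring 40 or more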;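 further: 0% = median of neutral control wells and 100% = median of positive control wells; inhibitors cause a drop in the FAM fluorescence signal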
N-glyco inh = increase of ERlucT glycosylation luciferase signal, primary screen, N-linked glycosylation inhibitor project, D54 ERlucT cells, luminescence, set 2; D54 ERlucT glycosylation luciferase reporter, 24 h; percent of 100 nM tunicamycin response; 360,000 tested, 0.23% active; reporter increase, % at 12.5 µM; AID 588692, 2011;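 active means mean luciferase reporter signal, scaled so untreated is 0 and the glycosylation-blocking control 100, at or above a set limit in every replicate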;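 further: luciferase carries N-glycosylation sites so blocking glycosylation raises the light; 0% = median of neutral control wells and 100% = median of 100 nM tunicamycin wells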
CaV13 FRET inh = Disruptors of the CACNA1D IQ motif to Ca2+-dependent inactivation inhibitor domain association, primary screening, Förster resonance energy transfer in intact living …. HEK cells, CFP/YFP FRET ICDI-IQ, plate reader, 10 min; percent FRET-ratio fall versus neutral wells. 340,000 tested, 0.098% active. inhibition, % at 12.3 µM. AID 743397;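 active means mean replicate inhibition of at least 30% and at least 1% of replicates passing that level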;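 further: 0% = median of the neutral control wells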
* hit, by the source's call; . = no result shown; + = active, no number; ! = repeats disagree.

SMILES	RAD52 inh	FN deposit inh	RAD54 branch	N-glyco inh	CaV13 FRET inh
N#Cc1c(NCCN)nc(-c2ccco2)c2c1CCCC2	.	.	.	33*	-2
O=C(Cc1ccncc1)N1CC(=O)N2[C@H](C1)[C@@H](c1ccc(C3=CCCC3)cc1)[C@@H]2CO	-23	.	.	.	.
COc1ccc2c3c(n(C)c2c1)[C@H](CO)NCC31CCN(CC2CC2)CC1	63*	.	.	.	.
Cc1c(Cl)cccc1Nc1nc(N)nc(CN2CCc3ccccc3C2)n1	.	-1	-4	44*	-5
COc1ccc(C2=Nn3c(nnc3-c3ccc(OC)cc3)SC2)cc1	.	-7	5	29*	-4
CN(C)CC#Cc1ccc([C@H]2[C@H]3CN(C(=O)CN(C)C)CCCCN3[C@H]2CO)cc1	57*	.	-18	.	.
O=C(C[C@@H]1C[C@@H]2c3cc(NC(=O)c4ccc5c(c4)OCO5)ccc3O[C@@H]2[C@H](CO)O1)NCc1cc(F)ccc1F	16	.	21	.	.
CCN1CCn2c3c(c4cc(Cl)ccc42)CCCC31 (stereo not drawn)	.	12	10	-1	-5
COc1ccc2c3c([nH]c2c1)[C@H](CO)N(C(=O)CN1CCOCC1)CC31CN(Cc2ccccc2)C1	-9	13	.	.	.
CO[C@H]1CN(C)C(=O)c2cc(NC(=O)c3cccc(F)c3)ccc2OC[C@H](C)N(C(C)=O)C[C@@H]1C	.	3	.	.	.
CCCC(=O)N1CCC2(CC1)CN(C(=O)COC)[C@@H](CO)c1c2c2ccc(OC)cc2n1C	-7	.	.	.	.
Cc1cc(CNC(=O)c2ccc3c(c2)OCO3)c2ccccc2n1	-26	15	.	18	152*
CCCN1C[C@H](C)[C@H](OC)CN(C)C(=O)c2ccc(NC(=O)Nc3c(C)noc3C)cc2OC[C@@H]1C	-10	-13	8	.	.
COc1ccc(C(=O)/C=C2/C(=O)Nc3ccccc32)cc1OC	-8	0	0	29*	-19
CC1=C(C)/C(=N\OS(=O)(=O)c2ccc(C)cc2)C=CC1=O	.	33*	.	-10	-14
COc1ccc2[nH]c3c(c2c1)CCN1C(=O)C(CC(=O)NCCCN(C)C)C[C@H](C(=O)N2CCCCC2)[C@@]31CCc1ccccc1 (stereo partly drawn)	24	37*	8	-1	-8
CO[C@@H]1CN(C)C(=O)c2ccc(NC(=O)c3cnccn3)cc2OC[C@H](C)N(C)C[C@@H]1C	.	3	11	.	.
C[C@@H]1CCCCO[C@@H](CN(C)S(=O)(=O)c2ccccc2)[C@H](C)CN([C@H](C)CO)C(=O)c2cc(NC(=O)c3ccccc3)ccc2O1	-5	2	-7	.	.
COc1cc(NCCCC(C)N)c2ncccc2c1 (stereo not drawn)	.	.	69*	-8	-6
C[C@H]1CN([C@@H](C)CO)C(=O)Cc2cc(NC(=O)Cc3ccccc3)ccc2O[C@H]1CN(C)Cc1ccc(C(=O)Nc2ccccc2N)cc1	3	.	.	.	.
C[C@H](CO)N1C[C@H](C)[C@@H](CN(C)Cc2ccc(C(=O)O)cc2)OCCCC[C@H](C)Oc2ccc(NC(=O)c3ccncc3)cc2C1=O	96*	.	0	.	.
COc1ccc(CN(C)C[C@@H]2Oc3ccc(NC(=O)C4CCCCC4)cc3CC(=O)N([C@H](C)CO)C[C@@H]2C)cc1	4	.	-3	.	.
CNC[C@@H]1Oc2cc(C#Cc3ccc(OC)cc3)ccc2S(=O)(=O)N([C@H](C)CO)C[C@H]1C	47	3	-5	.	.
Cc1cccc(NC(=S)N/N=C2\CC(C)(C)Oc3ccc(O)cc32)c1	-8	39*	.	-4	-4
Cn1cc([N+](=O)[O-])c(C(=O)Nc2cc(Oc3ccccc3)cc([N+](=O)[O-])c2)n1	-9	40*	.	-21	1
SMILES	RAD52 inh	FN deposit inh	RAD54 branch	N-glyco inh	CaV13 FRET inh
Clc1ccccc1C1=CC(c2ccco2)n2ncnc2N1 (stereo not drawn)	-12	5	.	0	+
C=CC(=O)N1C/C(=C/c2ccc(Cl)cc2)C(=O)/C(=C\c2ccc(Cl)cc2)C1	-18	-4	.	-20	-5
COc1cc(NC(=O)c2ccc(-c3c(C)noc3C)c3ccoc23)cc(OC)c1OC	1	-2	8	33*	-9
Cn1c(=O)n(C)c2cc(NC(=O)CCl)ccc21	.	-4	.	82*	-4
CC[n+]1ccc(/C=C2\Sc3ccccc3N2CCCS(=O)(=O)[O-])c2ccccc21	-49	-12	-12	1	-6
O=C(Nc1ccc(Cl)cc1)N1[C@@H]2CNC[C@H]1C2c1ccc(-c2ccccc2)cc1 (stereo partly drawn)	58*!	-10	.	.	.
CCOC(=O)c1cc(-c2ccccc2)sc1NC(=O)CSc1nncs1	.	-11	.	-1	-6
CCC(=O)Nc1ccc2c(c1)C(=O)N(C)C[C@H](OC)[C@H](C)CN(Cc1ccccc1)[C@@H](C)CO2	-9	20	4	.	.
CO[C@@H]1CN(C)C(=O)c2ccc(NS(C)(=O)=O)cc2OC[C@@H](C)NC[C@H]1C	-10	-4	2	.	.
CC(C)Nc1ccc(C(CC(N)=O)NC(=O)c2ccccc2)cc1[N+](=O)[O-] (stereo not drawn)	-12	-5	9	-1	-10
Cc1noc(C)c1S(=O)(=O)Nc1ccc2c(c1)C(=O)N([C@@H](C)CO)C[C@@H](C)[C@@H](CN(C)S(=O)(=O)c1ccc(Cl)cc1)OCCCC[C@H](C)O2	-40	-8	1	.	.
COc1ccc2c3c(n(C)c2c1)[C@@H](CO)NCC31CN(CC2CC2)C1	56*	.	.	.	.
Cn1c(=O)[nH]c(=O)c2c1nc(N(CCO)Cc1ccccc1)n2CCCc1ccccc1	2	-54	-7	41*	-2
CCN1CCS/C1=C\C=C\C1=[N+](CC)CCS1	36	-2	-13	9	84*
COc1ccc(C(=O)O/N=C/c2c(C(F)(F)F)nn(C)c2SCc2ccccc2Cl)cc1	.	-1	-2	53*	-4
